Compound activity as filed in PubChem BioAssay.
Compounds with a hit are over-represented: about 1.3% of the library has one in this group of screens.
EphB4 ephrin blk: blocks human EphB4 binding to ephrin-B2 | inhibition, % at 7 µM | AID 720 | EphB4 LBD / TNYL-RAW-Alexa532 peptide, fluorescence polarization | actives 0.15% (n = 97,000) | P54760;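 active = inhibition above the screen-wide mean inhibition plus 3 SD, cut at about 15% in these data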;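 note: 0% = DMSO wells and 100% = excess unlabeled TNYL-RAW peptide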
Rev-RRE block: disrupts HIV-1 Rev binding to RRE RNA; P05866; inhibition, % at 8 µM; Rev peptide-RRE RNA binding, FRET; actives 0.79% (n = 97,000);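 active = inhibition above the screen-wide mean plus 3 SD, cut at about 35% in these data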;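 note: 0% = median DMSO wells and 100% = median Neomycin B control wells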
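Assay system: labelled RRE RNA duplex and labelled Rev peptide / Medium: HEPES pH 7.5 salt buffer with EDTA / Reagent: labelled Rev peptide / Schedule: 5 + 15 min at 25 °C / Signal: FRET, excitation 480 nm, emission 540 nm donor and 671 nm acceptor / Benchmarks: DMSO and neomycin B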
PTPN22 act: activators of human LYP (PTPN22) phosphatase; activation, % at 2 µM; actives 0.11% (n = 96,000); recombinant LYP, DiFMUP fluorescence; 0 = plate median, 100 = signal doubled; Q9Y2R2; AID 697;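 active = activation at 2 µM above a set limit, the mean plus 5 SD, cut at about 37% in these data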
Target sequence (Q9Y2R2 whole entry, looked up): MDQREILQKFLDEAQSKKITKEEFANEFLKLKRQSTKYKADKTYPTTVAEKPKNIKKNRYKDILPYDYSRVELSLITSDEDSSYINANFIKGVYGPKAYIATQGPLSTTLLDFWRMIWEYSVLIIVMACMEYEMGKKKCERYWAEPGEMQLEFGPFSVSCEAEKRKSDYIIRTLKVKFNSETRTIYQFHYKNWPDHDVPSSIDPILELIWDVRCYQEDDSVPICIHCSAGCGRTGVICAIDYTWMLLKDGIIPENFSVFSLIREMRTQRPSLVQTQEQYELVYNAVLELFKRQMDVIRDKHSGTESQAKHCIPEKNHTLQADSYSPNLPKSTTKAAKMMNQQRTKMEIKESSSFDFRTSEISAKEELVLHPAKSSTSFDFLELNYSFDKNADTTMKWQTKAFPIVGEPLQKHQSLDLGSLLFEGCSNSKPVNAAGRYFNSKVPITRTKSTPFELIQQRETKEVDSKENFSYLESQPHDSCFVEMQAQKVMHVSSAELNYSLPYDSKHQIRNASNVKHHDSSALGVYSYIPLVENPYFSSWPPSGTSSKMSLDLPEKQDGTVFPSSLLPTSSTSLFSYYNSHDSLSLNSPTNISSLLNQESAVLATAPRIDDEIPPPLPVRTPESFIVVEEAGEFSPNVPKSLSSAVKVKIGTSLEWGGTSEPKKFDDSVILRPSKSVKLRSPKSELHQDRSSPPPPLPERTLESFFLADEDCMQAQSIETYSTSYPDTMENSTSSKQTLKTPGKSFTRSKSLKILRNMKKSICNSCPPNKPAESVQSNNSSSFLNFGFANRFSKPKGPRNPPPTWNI
PTPN22 inh 2: blocks human PTPN22 phosphatase activity; inhibition, % at 2 µM; AID 640; actives 0.21% (n = 96,000); Q9Y2R2; recombinant LYP catalytic domain, DiFMUP fluorescence;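 active = inhibition at 2 µM at or above a set limit, the screen mean plus 3 SD, cut at about 24% in these data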;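 note: 0% = DMSO with enzyme and 100% = enzyme fully blocked by orthovanadate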
PTPN22 act conf: LYP (PTPN22) phosphatase activation confirmation; shares compounds with PTPN22 act; Recombinant LYP, DIFMUP fluorescence; zero set by plate's median compound well; activation, % at 2 µM; 100 tested, under 10 active; AID 1031; call rule not given here
Numbers without * were called inactive; [ ] = another dose, or the depositor's remark.

SMILES	EphB4 ephrin blk	Rev-RRE block	PTPN22 act	PTPN22 inh 2	others
CC(C(=O)c1c[nH]c2ccccc12)N1CCSCC1 (stereo not drawn)	-1	10	-1	-2
CCN(CC)c1ccc(N=Cc2c(O)n(-c3ccc(Cl)cc3)c(=O)[nH]c2=O)cc1	2	31	3	-1
O=c1cc(C(F)(F)F)c2cc3c4c(c2o1)CCCN4CCC3	3	132*[fluorescence artefact?]	2	-2
CCC(=O)N1CC(=O)Nc2ccc(F)cc2C1c1ccccc1 (stereo not drawn)	2	5	11	-12
C1=C(c2c[nH]c3ccccc23)CCNC1	12	99*[fluorescence artefact?]	17	-17
Cc1ccc(S(=O)(=O)NC(CC(=O)N2CCC3(CC2)OCCO3)c2ccco2)cc1 (stereo not drawn)	2	-1	-2	1
CN(Cc1ccccc1)Cc1ccccc1OC(=O)N(C)C	-5	-1	-3	0
Cc1cc(C=C2C(=O)N(C)C(=S)N(C)C2=O)c(C)n1C1CCCC1	2	19	-5	6
Cc1ccc(C(=O)Nc2ccc(-n3ccnc3P(=O)(O)c3ccccc3)cc2)cc1	5	3	-13	13
CCN1C(=O)NC(=O)/C(=C\c2ccc(N3CCOCC3)cc2OC)C1=O	-2	12	10	-7
O=c1[nH]c2c(c(=O)n1C1CCCCC1)CCC2	-3	0	14	-20
CCN(CC)c1ccc(N=Cc2c(O)n(CCC3=CCCCC3)c(=O)[nH]c2=O)cc1	9	42*	-10	8
O=P1(Nc2cccnc2)COc2ccccc2OC1	-10	0	5	-5
C=CCn1c(O)c(C=NCCN(C)C)c(=O)[nH]c1=O	3	38*	-5	4
CCOc1cccc(N2C(=O)CC(=O)NC2=O)c1	17*[fluorescence artefact?]	15	-3	2
CCN(CC)c1ccc(N=Cc2c(O)n(-c3ccc(OC)cc3)c(=O)[nH]c2=O)cc1	-1	72*	2	-2
CN(C)c1ccc(N=Cc2c(O)n(CCC3=CCCCC3)c(=O)[nH]c2=O)cc1	2	10	-9	7
Nc1c(C(=O)NCCN2CCOCC2)c2nc3ccccc3nc2n1Cc1ccco1	3	45*	1	-2
O=c1[nH]c(CN2CC=C(c3ccccc3)CC2)nc2cc(C(F)(F)F)ccc12	0	45*	2	-3
CCCCN1C(=O)/C(=C/c2ccc(N(C)C)cc2)C(=O)N(Cc2ccco2)C1=O	-21	53*	6	-4
CCCCn1c(N)c(C(=O)NCCN2CCOCC2)c2nc3ccccc3nc21	-1	3	7	-7
CC(=O)C1=C(C)OC(N)=C(C(=O)OC(C)C)C12C(=O)Nc1ccccc12 (stereo not drawn)	-5	-4	-6	3
O=C1CN(C(=O)CN2CCCCC2)C(c2ccccc2)c2cc(Br)ccc2N1 (stereo not drawn)	16*	7	-1	-1
CCOC(=O)c1c(N)n(CCN2CCCCC2)c2nc3ccccc3nc12	5	38*	3	-5
CCN1CCN(Cc2nnnn2C(C)(C)C)CC1	-14	0	5	-6
SMILES	EphB4 ephrin blk	Rev-RRE block	PTPN22 act	PTPN22 inh 2	others
C[n+]1ccc(-c2ccncc2)cc1	-2	-1	7	-8
Cc1cc2c(C(F)(F)F)cc(=O)oc2c2c1NCCC2	-2	130*[fluorescence artefact?]	2	-4
CC/C(=C\C=C\[C@@H]1C=C[C@@H]2CCC[C@H]2[C@@H]1C(=O)c1ccc[nH]1)[C@@H]1O[C@@H]([C@@H](C)C(=O)O)CC[C@@H]1C	-2	0	-26	25*
C=CCNC(=O)c1c(N)n(Cc2ccco2)c2nc3ccccc3nc12	-3	50*	-4	7
CN1C(=O)C(=Cc2ccc(N3CCCCCC3)o2)C(=O)N(C)C1=S	-3	124*[fluorescence artefact?]	-6	9
O=C1NC(=O)N(Cc2ccccc2Cl)C(=O)/C1=C/N1CCOCC1	-3	16	43*	-43	PTPN22 act conf=4
CCCCn1c(O)c(C(CC)=NCCCN(C)C)c(=O)[nH]c1=O	7	3	2	-3
CCOC(=O)CC1=C(C(=O)OCC)C2(C(=O)N1CC(=O)OC)C(C#N)=C(N)Oc1ccccc12 (stereo not drawn)	5	0	-5	9
Cc1cccc(N=Cc2c(O)n(-c3ccccc3C)c(=O)[nH]c2=O)c1	2	14	3	-2
CCOC(=O)C1C2NC(=O)N(Cc3ccccc3)C1(C)Oc1c(OC)cccc12 (stereo not drawn)	-8	-1	0	-1
COCCNC(=O)c1c(N)n(Cc2ccco2)c2nc3ccccc3nc12	-4	36*	2	2
CN1CCc2nc(N)c(C#N)c(-c3ccccc3)c2C1	3	46*	-15	18
CN1CCc2nc3sc(C#N)c(N)c3c(-c3cccs3)c2C1	2	32	-1	0
CCC(C)(C)n1nnnc1CN1CCC(n2c(C)nc3cc(C(F)(F)F)ccc32)CC1	-1	-4	7	-9
COc1ccc2nc(/N=C/c3c(O)n(-c4cccc(Cl)c4)c(=O)[nH]c3=O)sc2c1	10	36*	5	-2
CCN(CC)c1ccc(/C=C2/C(=O)NC(=O)N(CC3CCCO3)C2=O)cc1 (stereo not drawn)	5	89*[fluorescence artefact?]	-6	10
Cc1ccccc1-n1c(O)c(C=Nc2ccc(N(C)C)cc2)c(=O)[nH]c1=O	-5	41*	-9	7
C=CCn1c(O)c(C=Nc2ccc(N(CC)CC)cc2)c(=O)[nH]c1=O	-1	56*	27	-25
FC(F)(F)/C(=N\P(=S)(N1CCOCC1)N1CCOCC1)N1CCOCC1	-6	4	-3	1
